Compounds with a hit are over-represented: about 1.8% of the library has one in this group of screens.
eIF4H FP inh: inhibitors of RNA binding by human eIF4H; 0.94% of 290,000 active; inhibition, % at 35 µM; eIF4H fluorescence polarization binding assay;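 also: calls also rest on retests at 20 µM and on dose response follow-up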
PABP1 MLLE inh: blocks PAM2 peptide binding to the PABP1 MLLE domain. inhibition, % at 20 µM. AID 588489. 0.36% of 360,000 active. P11940. GST-MLLE / FITC-PAM2 fluorescence polarization; in the data active = inhibition above about 35%, passing the limit was not always enough;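 also: plate controls were DMSO wells with GST-MLLE for no effect and wells lacking GST-MLLE protein for full effect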
HCV core dimer: HCV core protein dimerization inhibition; TR-FRET GST/Flag-core106 dimerization, 1536-well; inhibition, % at 5 µM; 0.33% of 300,000 active; AID 1899;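 active = inhibition above the mean of all tested compounds plus 3 SD, set per screening campaign, cut at about 45% in these data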
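System – GST-tagged and Flag-tagged HCV core protein residues 1-106 · Repeats – one well for each compound · Technique – TR-FRET 671 and 617 nm emission · Doses – one concentration, 5 µM, in 0.5% DMSO · Times – 4 h, 22.5 °C incubation · Also added – Eu donor and XL665 acceptor anti-tag antibodies · Measure – percent inhibition of core106 dimerization signal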
PABP polyA inh: blocks human PABP binding to poly(A) RNA; AID 2014; fluorescence polarization; P11940; calls only at 35 µM; 1% of 290,000 active;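 also: calls also rest on retests at 20 µM and on dose response follow-up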
eIF4E 4G PPI: blocks eIF4E binding to eIF4G. P63073+Q04637. TR-FRET eIF4E-eIF4GI(517-606) binding, 2 h. inhibition, % at 21.7 µM. 0.37% of 220,000 active;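 active = inhibition above about 30%, limit read from the data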;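 also: 0% = full FRET control wells and 100% = background wells lacking eIF4GI fragment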
UBC9 SUMO inh: blocks human SUMOylation mediated by UBC9. P63279. HTRF SUMOylation assay, SAE1/SAE2 + UBC9, in vitro. inhibition, % at 35 µM. 0.36% of 290,000 active. AID 2006; in the data active = inhibition above about 50%, passing the limit was not always enough; inconclusive = no clear call, values can overlap the other calls
Target sequence (P63279 whole entry, looked up): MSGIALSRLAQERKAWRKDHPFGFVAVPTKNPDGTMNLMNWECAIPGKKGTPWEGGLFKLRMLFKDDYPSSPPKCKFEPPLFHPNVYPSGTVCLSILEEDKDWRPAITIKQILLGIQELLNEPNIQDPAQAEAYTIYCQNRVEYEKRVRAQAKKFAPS
* marks the source's active call; other numbers are inactive results; i = inactive; ? = inconclusive; . = no result given; + = active, no number; [ ] = another dose, or the depositor's remark. Unless noted, no rule for the calls is given here.

SMILES	eIF4H FP inh	PABP1 MLLE inh	HCV core dimer	PABP polyA inh	eIF4E 4G PPI	UBC9 SUMO inh
COc1ccccc1N1CCN(C(=O)c2ccc3nc[nH]c3c2)CC1	14	4	-4	i	-1	-15
Cc1ccccc1NC(=O)Cc1nc(COC(=O)Cc2c(F)cccc2Cl)cs1	.	1	.	.	.	.
Cc1ccc(N2CC(C(=O)Nc3ncc([N+](=O)[O-])s3)CC2=O)cc1 (stereo not drawn)	10	0	-8	i	.	-7
CN1C[C@@H]2C(c3ccc(Cl)nc3)C3(c4ccc(C#N)cc4)CC2(C3)[C@H]1c1ccccc1 (stereo partly drawn)	-8	-8	15	i	-5	-3
CN(Cc1ccccc1)C(=O)COC(=O)/C=C/c1ccco1	82*	5	3	+	48*	15
CN(C)c1c(N)[nH]c2c(c1=O)c(=O)n(C)c(=O)n2C	47	-5	5	i	-6	10
N#Cc1c(Nc2cccc(F)c2)sc2c(O)cc(=O)[nH]c12	56*	-84	4	+	3	19
O=C(COc1ncnc2sccc12)N1CCN(C(=O)c2ccco2)CC1	66	3	20	+	7	8
O=C(c1ccsc1)N1CCCC(Nc2cccc(F)c2)C1 (stereo not drawn)	5	9	-3	i	.	-1
C[C@H](NC(N)=O)C(=O)OCC(=O)NCc1cccs1	2	3	-4	i	1	9
Cc1ccc([C@H]2N[C@]3(CCCN(Cc4ccc(F)cc4)C3=O)[C@H]3C(=O)N(Cc4ccccc4)C(=O)[C@@H]23)cc1	.	-9	.	.	.	.
Oc1ccc(/C=N/NC(=S)Nc2cccnc2)cc1	-5	38*	3	i	4	16
CC(C(=O)N1CCc2ccccc21)N1CCN(S(=O)(=O)c2ccc3c(c2)OCCCO3)CC1 (stereo not drawn)	.	11	.	.	.	.
c1ccc(-c2ccc(-c3nccc4ccccc34)[nH]2)cc1	62*	.	.	+	1	10
Cc1cc2cc(CNS(=O)(=O)c3ccc4ccccc4c3)ccc2n1C	29	43*	-41	i	-17	-30
CCCCCc1nnc(NC(=O)Cc2cccs2)s1	56	-5	71*	i	-1	13
Cc1ccc(S(=O)(=O)N(C)C)cc1NC(=O)C1CCCN(C(=O)c2ccc(Cl)cc2)C1 (stereo not drawn)	.	-6	3	.	.	.
O=C(/C=C/c1ccccc1)Oc1ccc(C(=S)N2CCOCC2)cc1	-5	27	4	i	-4	9
Cc1ccc(-c2nc(N)s[n+]2-c2ccccc2)cc1	4	40*	-3	i	26	2
N#Cc1c(Cl)c(Cl)c2nnc(-c3ccc(Br)cc3)n2c1Cl	27	.	4	i	36*[fluorescence artefact?]	7
CCC1CCCCN1C(=S)NC(=O)c1cccc([N+](=O)[O-])c1 (stereo not drawn)	-19	42*	-6	i	.	0
CCCCCCCn1ccc(=N)cc1	0.6*	-127	2	+	5	12
CC(C)(C)c1ccc(C(=O)Nc2ccc(N3CCOCC3)cc2)cc1	-2	5	-3	i	15	13
O=c1oc(-c2cccs2)nc2sc3c(c12)CCCC3	-7	5	6	i	0	26
CCOC(=O)C1=C(C)Nc2ccccc2N=C1NC(=O)c1ccc(Cl)c(S(=O)(=O)N2CCCC2)c1	66	-21	18	i	-9	-24
SMILES	eIF4H FP inh	PABP1 MLLE inh	HCV core dimer	PABP polyA inh	eIF4E 4G PPI	UBC9 SUMO inh
Oc1ccc(NCc2cccc(OCc3ccccc3)c2)cc1	69	-24	-2	+	0	80
COC(=O)c1ccccc1NC(=O)COC(=O)/C=C/c1ccco1	53*	-20	-1	i	6	34
CCOc1cc(/C=C2\C(=O)N(CCC#N)N=C2C)ccc1OCC(N)=O	-9	6	-3	i	-3	7
CCCc1cc(=O)c2ccc(OC/C(C)=N/O)cc2o1	9	12	3	i	-3	-12
CC(C)[C@H](NC(=O)c1ccco1)C(=O)OCc1cc(=O)n2c(n1)sc1ccccc12	80	-14	23	i	29	19
COc1ccc(NC(=O)CCl)cn1	?	.	-4	?	-6	83*
Oc1ccc(C2Nc3cccc4cccc(c34)N2)c(O)c1	89*	7	0	+	23	52
Cc1ccc(NC(=O)c2cc(-c3ccc(C)o3)nc3ccccc23)cc1	22	10	44	i	-3	20
CCS(=O)(=O)c1ccc2oc(Nc3cc(C)cc(C)c3)nc2c1	4	3	-1	i	3	10
Cc1ccc(-n2sc3ccccc3c2=O)cc1S(=O)(=O)N1CCCCC1	-3	8	24	i	32*	-2
Cc1ccc(-n2c(C)cc(=O)cc2C)c(C)c1	-12	5	-9	i	5	21
Cc1ccc(C(=O)NC(=S)Nc2ccc(N3CCN(C(=O)c4ccco4)CC3)cc2)cc1	-6	40*	12	i	.	22
CN(CC(=O)Nc1cccc(F)c1)C(=O)CNS(=O)(=O)c1ccc(N(C)C)c([N+](=O)[O-])c1	.	46*	-4	.	.	.
O=c1oc(/C=C/c2ccco2)nc2sc3c(c12)CCC3	73*	4	-5	+	1	32
O=C(NC(=S)N1CCCC1)c1ccccc1F	.	44*	.	.	.	.
O=C(Nc1ccccc1)OCCOc1ccc(Br)cc1	-8	12	.	i	.	-8
COc1cccc(NC(=O)CCC(=O)Nc2cccc(OC)c2)c1	0	16	-3	i	9	-17
O=C1NC(=O)[C@@H]2C3c4ccccc4C=CN3[C@H](C(=O)c3cccs3)[C@H]12 (stereo partly drawn)	126*	.	5	+	-15	0
CN1[C@@H](COCc2ccccc2)C=CS1(=O)=O	.	7	.	.	.	.
COc1ccccc1C1CC(c2cccs2)=Nc2ccccc2S1 (stereo not drawn)	3	46*	8	i	4	-11
Cn1ccsc1=NC(=O)c1ccc([N+](=O)[O-])o1	80*	-4	27	+	.	15
O=C1CC(c2ccco2)CC(O)=C1C=Nc1cc(Cl)ccc1O (stereo not drawn)	92*	8	14	+	-1	52
CCS(=O)(=O)c1nc(S(=O)(=O)c2ccc(C)cc2)c(NCCCN(C)C)s1	1	-12	-1	i	2	-5
COc1ccccc1-c1cc(C(=O)Nc2sc3c(c2C#N)CCC(C)C3)c2ccccc2n1 (stereo not drawn)	-6	12	47*	i	-5	18
